These results are taken from ChEMBL document CHEMBL1152649, “Synthesis, cytotoxicity and human telomerase inhibition activities of a series of 1,2-heteroannelated anthraquinones and anthra[1,2-d]imidazole-6,11-dione homologues” (2009).

Each structure is given as a SMILES string.

Assay [1] relates to SW-620. Description: Antiproliferative activity against human SW620 cells assessed as cell growth at 10 uM. It is filed as functional. Particulars: read-out: Activity. The method, boiled down: (§1)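 NCI 60 cell line panel, single dose (10^-5 M), run per the Developmental Therapeutics Program protocol (one dose mean graph). Each result is the growth percentage of treated cells relative to untreated control cells.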

For assay [2], the system named is MDA-MB-231. As to the kind of experiment: Antiproliferative activity against human MDA-MB-231 cells assessed as cell growth at 10 uM. It is filed as functional. To be noted: read-out: Activity. The method, boiled down: (§2)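 NCI 60 cell line panel, single-dose screen (10^-5 M) run by the developmental therapeutics program protocol. Results are given as growth percent of treated cells relative to untreated control cells for each line.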

In assay [3] the test system is MDA-MB-435. Description: Antiproliferative activity against human MDA-MB-435 cells assessed as cell growth at 10 uM. Particulars: read-out: Activity. It is filed as functional. The method, boiled down: as §2
In assay [4] the test system is MDA-MB-468. Description: Antiproliferative activity against human MDA-MB-468 cells assessed as cell growth at 10 uM. Type of assay: functional. Particulars: read-out: Activity. The method, boiled down:
as §2

For assay [5], the system named is OVCAR-4. Description: Antiproliferative activity against human OVCAR4 cells assessed as cell growth at 10 uM. It is filed as functional. Particulars: read-out: Activity. The method, boiled down: as §2
In assay [6] the test system is MOLT-4. Description: Antiproliferative activity against human MOLT4 cells assessed as cell growth at 10 uM. Type of assay: functional. Particulars: read-out: Activity. The gist of the method: as §2
The test system of assay [7] is ACHN. Description: Antiproliferative activity against human ACHN cells assessed as cell growth at 10 uM. It is filed as functional. To be noted: read-out: Activity. The gist of the method: as §2
The test system of assay [8] is CAKI-1. As to the kind of experiment: Antiproliferative activity against human Caki1 cells assessed as cell growth at 10 uM. It is filed as functional. To be noted: read-out: Activity. The gist of the method:
as §2

For assay [9], the system named is RXF 393. Description: Antiproliferative activity against human RXF393 cells assessed as cell growth at 10 uM. Type of assay: functional. To be noted: read-out: Activity. The method, boiled down: as §2
Assay [10] concerns UO-31. As to the kind of experiment: Antiproliferative activity against human UO31 cells assessed as cell growth at 10 uM. To be noted: read-out: Activity. It is filed as functional. The method, boiled down:
as §1

In assay [11] the test system is LOX IMVI. As to the kind of experiment: Antiproliferative activity against human LOXIMVI cells assessed as cell growth at 10 uM. It is filed as functional. Particulars: read-out: Activity. The method, boiled down:
as §2

Assay [12] has as its system UACC-62. Description: Antiproliferative activity against human UACC62 cells assessed as cell growth at 10 uM. Particulars: read-out: Activity. Type of assay: functional. The method, boiled down:
as §1

For assay [13], the system named is SF-268. As to the kind of experiment: Antiproliferative activity against human SF268 cells assessed as cell growth at 10 uM. It is filed as functional. Particulars: read-out: Activity. The gist of the method:
as §2

In assay [14] the test system is SF-539. Description: Antiproliferative activity against human SF539 cells assessed as cell growth at 10 uM. Type of assay: functional. To be noted: read-out: Activity. The method, boiled down: as §2
Assay [15] relates to SNB-75. Description: Antiproliferative activity against human SNB75 cells assessed as cell growth at 10 uM. Type of assay: functional. To be noted: read-out: Activity. The method, boiled down:
as §1

Assay [16] deals with NCI-H522. As to the kind of experiment: Antiproliferative activity against human NCI-H522 cells assessed as cell growth at 10 uM. It is filed as functional. To be noted: read-out: Activity. The method, boiled down:
as §2

For assay [17], the system named is HCT-116. Description: Antiproliferative activity against human HCT116 cells assessed as cell growth at 10 uM. Particulars: read-out: Activity. Type of assay: functional. The gist of the method: as §2
Assay [18] relates to HCT-15. Description: Antiproliferative activity against human HCT15 cells assessed as cell growth at 10 uM. Type of assay: functional. To be noted: read-out: Activity. The method, boiled down:
as §2

In assay [19] the test system is KM12. Description: Antiproliferative activity against human KM12 cells assessed as cell growth at 10 uM. Type of assay: functional. Particulars: read-out: Activity. The method, boiled down:
as §2

Assay [20] deals with Telomerase reverse transcriptase (Homo sapiens) (UniProt O14746). Description: Inhibition of TERT in human H1299 cells assessed as residual transcriptional activity at 10 uM after 24 hrs by SEAP reporter gene assay; values are per cent of control.
Sequence of Telomerase reverse transcriptase (Homo sapiens) (O14746 whole entry): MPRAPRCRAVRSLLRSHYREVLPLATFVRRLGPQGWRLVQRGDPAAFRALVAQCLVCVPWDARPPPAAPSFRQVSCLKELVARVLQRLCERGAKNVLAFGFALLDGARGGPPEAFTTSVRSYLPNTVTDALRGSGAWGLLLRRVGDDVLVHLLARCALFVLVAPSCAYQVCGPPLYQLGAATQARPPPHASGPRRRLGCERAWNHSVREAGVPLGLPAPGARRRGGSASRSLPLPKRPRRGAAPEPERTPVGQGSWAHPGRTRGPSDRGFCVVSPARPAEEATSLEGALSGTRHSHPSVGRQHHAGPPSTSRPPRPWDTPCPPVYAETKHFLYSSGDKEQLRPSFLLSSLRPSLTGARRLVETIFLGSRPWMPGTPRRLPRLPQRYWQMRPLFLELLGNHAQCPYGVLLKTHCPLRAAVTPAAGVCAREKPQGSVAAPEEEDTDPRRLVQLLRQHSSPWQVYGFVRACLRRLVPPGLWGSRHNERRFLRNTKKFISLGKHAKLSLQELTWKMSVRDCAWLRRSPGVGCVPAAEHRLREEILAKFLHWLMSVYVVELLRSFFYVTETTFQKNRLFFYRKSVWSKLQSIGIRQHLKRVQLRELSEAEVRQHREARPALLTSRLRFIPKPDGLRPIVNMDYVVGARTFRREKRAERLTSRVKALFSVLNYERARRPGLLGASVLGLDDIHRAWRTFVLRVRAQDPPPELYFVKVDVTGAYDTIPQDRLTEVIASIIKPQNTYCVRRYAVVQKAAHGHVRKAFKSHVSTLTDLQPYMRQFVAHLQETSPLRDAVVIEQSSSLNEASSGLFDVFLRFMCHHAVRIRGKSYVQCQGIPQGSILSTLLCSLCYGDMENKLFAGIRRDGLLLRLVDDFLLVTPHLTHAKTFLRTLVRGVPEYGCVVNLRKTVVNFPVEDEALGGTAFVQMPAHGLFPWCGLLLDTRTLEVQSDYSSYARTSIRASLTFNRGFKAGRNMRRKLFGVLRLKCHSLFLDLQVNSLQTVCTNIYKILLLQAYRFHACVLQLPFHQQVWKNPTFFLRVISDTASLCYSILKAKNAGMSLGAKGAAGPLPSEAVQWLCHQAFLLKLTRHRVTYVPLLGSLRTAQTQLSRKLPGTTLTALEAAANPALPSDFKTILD

`CC1(C)Nc2ccc3c(c2N1)C(=O)c1ccccc1C3=O`: the growth at 10 µM in assay [1] is 91.7%; in assay [2], 72.9%; in [3], 125%; in assay [4], 77.2%; in [5], 80.1%; in assay [6] it was 116%. Further, the growth at 10 µM in assay [7] was found to be 50.2%; in [8] it was 61.7%; in [9], 85.1%; in assay [10] it was 30.6%; in assay [11], 61.9%; in [12], 67.6%. The growth at 10 µM in [13] was 90.2%; in [14], 93.6%; in assay [15], 78%; in assay [16], 38.9%; in [17] it was 54.7%; in assay [18], 64.6%. Further, the growth at 10 µM in assay [19] is 51.5%. Besides, the residual activity (in general, the share of the control activity or signal that is left under treatment) in [20] worked out at 73%.
Consider `N#Cc1ccc(-c2nc3ccc4c(c3[nH]2)C(=O)c2ccccc2C4=O)cc1`, for which the growth at 10 µM in assay [1] is 89.4%; in assay [2] it was 87.1%; in assay [3] it was 113%; in [4] it was 95%; in assay [5], 101%; in assay [6], 87.1%. Further, the growth at 10 µM in [7] is 111%; in assay [8], 110%; in assay [9], 117%; in [10], 80.4%; in [11] it was 101%; in assay [12], 104%. In addition, the growth at 10 µM in assay [13] amounted to 99.2%; in assay [14], 104%; in assay [15] it was 63.2%; in [16], 141%; in assay [17] it was 79.8%; in [18], 101%. Also, the growth at 10 µM in [19] was found to be 98.6%. For the same compound, the residual activity in assay [20] was 83%.
